# Sampled rows, rich in hits. Any-hit rate of the full collection: about 1.4%.
# MOR-DOR ag-1 = agonists of OPRM1-OPRD1 heterodimerization, primary screen, cell-based, luminescence; AID 504326, 2011; 340,000 compounds, 0.3% hits; Mu-type opioid receptor (Homo sapiens) + Delta-type opioid receptor (Homo sapiens), …; cells; activation, % at 9.3 µM;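 note: 0% = vehicle-treated cells and 100% = reference agonist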
# Arrestin-AP2 inh = inhibitors of beta-arrestin/AP2 binding, primary screen, biochemical, GPCR trafficking, flow cytometry; beta-arrestin 1 C-terminal peptide binding to AP2 beta2-adaptin appendage (human); FITC-arrestin peptide / GST-AP2 beads; AP2 beta2 appendage carries R879A mutation; inhibition, % at 10 µM; 340,000 compounds, 0.31% hits;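 active = inhibition above a set limit, near 3 SD of compounds lacking own fluorescence, cut at about 54% in these data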;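 note: plate controls were DMSO wells for no effect and 5 µM unlabelled arrestin peptide for full effect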
#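 test system = AP2 appendage R879A on GSH beads | buffer or medium = PBS plus Tween 20 (0.05%) and BSA (0.1%) | incubation = 12 min plus 1 h, RT | detection = bead flow cytometry, FITC channel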
# DAGLB inhibitor = DAGLB lipase inhibitors, primary screen, biochemical, fluorescence, HTS; inhibition, % at 5.17 µM; 340,000 compounds, 0.059% hits; Diacylglycerol lipase-beta (Homo sapiens), Q8NCG7; AID 504411, 2011; HEK293T DAGLB membrane lysate, EnzChek fluorogenic substrate; in the data active = inhibition above about 34%;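 note: 0% = enzyme with vehicle and 100% = wells lacking enzyme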
# Target sequence (Q8NCG7 whole entry, looked up): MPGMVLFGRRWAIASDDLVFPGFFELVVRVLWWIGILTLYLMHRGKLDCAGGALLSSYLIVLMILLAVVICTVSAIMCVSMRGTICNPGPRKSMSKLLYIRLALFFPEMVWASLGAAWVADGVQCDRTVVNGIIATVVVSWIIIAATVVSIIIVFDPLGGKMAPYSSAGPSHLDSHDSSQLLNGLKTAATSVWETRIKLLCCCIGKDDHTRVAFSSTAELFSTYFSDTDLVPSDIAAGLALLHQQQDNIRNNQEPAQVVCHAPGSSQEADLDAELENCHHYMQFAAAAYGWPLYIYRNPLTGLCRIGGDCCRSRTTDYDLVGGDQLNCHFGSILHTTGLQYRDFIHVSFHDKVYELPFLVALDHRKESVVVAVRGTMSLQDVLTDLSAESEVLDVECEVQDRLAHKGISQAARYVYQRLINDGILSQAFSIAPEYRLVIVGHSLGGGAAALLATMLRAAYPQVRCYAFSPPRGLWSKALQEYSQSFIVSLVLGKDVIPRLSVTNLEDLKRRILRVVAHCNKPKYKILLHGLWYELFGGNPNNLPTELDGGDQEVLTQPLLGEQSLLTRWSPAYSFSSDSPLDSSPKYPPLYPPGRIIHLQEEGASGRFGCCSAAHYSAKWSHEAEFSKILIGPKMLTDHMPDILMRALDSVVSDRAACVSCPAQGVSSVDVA
# HTR5A ag ctr = HTR5A agonists in luminescence cell assay, primary screen, counter-screen for OPRM1-OPRD1 heterodimer agonist project, full-deck HTS. 5-hydroxytryptamine receptor 5A (Homo sapiens), P47898. cell-based. activation, % at 9.3 µM. 340,000 compounds, 0.61% hits. AID 504692, 2011; in the data active = activation mostly above about 9.5%, no sharp cut-off; inactive = mostly below about 7.6%;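 note: 0% = cells with vehicle only and 100% = reference agonist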
# HTR5A inv ctr = HTR5A inverse agonists in luminescence cell assay, primary screen, counter-screen for OPRM1-OPRD1 heterodimer inverse agonist project, full-deck HTS; 5-hydroxytryptamine receptor 5A (Homo sapiens), P47898; inhibition, % at 9.3 µM; 340,000 compounds, 0.083% hits; AID 504634, 2011; HTR5A cell line, inverse agonism; in the data active = inhibition mostly above about 23%, no sharp cut-off; inactive = mostly below about 18%;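 note: 0% = cells with DMSO and 100% = no-cell wells with DMSO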
# OPRM1-OPRD1 inv = inverse agonists of MOR-DOR heterodimerization, primary screen, cell-based, luminescence | Mu-type opioid receptor (Homo sapiens) + Delta-type opioid receptor (Homo sapiens), … | cell-based MOR-DOR heterodimer luminescence, inverse agonism | inhibition, % at 9.3 µM | 340,000 compounds, 0.21% hits | AID 504357, 2011; in the data active = inhibition above about 22%, passing the limit was not always enough;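 note: 0% = cells with DMSO and 100% = wells without cells with DMSO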
# MOR-DOR ag-2 = OPRM1-OPRD1 heterodimerization promoters, counter-screen for HTR5A agonist project, cell-based, luminescence; activation, % at 9.3 µM; AID 504913, 2011; 800 compounds, 13% hits; shares compounds with HTR5A ag ctr; U2OS counter-screen cells, complementation luminescence, 3 h
# HTR5A ag confirm = HTR5A agonists, retest of hits, confirmation, cell-based, luminescence; shares compounds with HTR5A ag ctr; HTR5A agonist cell assay; activation, % at 9.3 µM; 800 compounds, 17% hits; in the data active = activation above about 17%;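 note: 0% = cells with vehicle only and 100% = full reference agonist response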
# Numbers without * were called inactive; nt = no result shown. Cut-off read from the data, not from the text of the source, unless noted: active = activation above about 18%; inactive = the rest.
SMILES,MOR-DOR ag-1,Arrestin-AP2 inh,DAGLB inhibitor,HTR5A ag ctr,HTR5A inv ctr,OPRM1-OPRD1 inv,MOR-DOR ag-2,HTR5A ag confirm
O=C(CS(=O)(=O)c1ccc(F)cc1)Nc1nnc(-c2ccccc2Cl)o1,-2,-4,1,34*,-92,11,0,-5
COCC(=O)N(C)C[C@@H]1Oc2cc(-c3ccc(F)cc3)ccc2S(=O)(=O)N([C@H](C)CO)C[C@H]1C,nt,nt,6,nt,nt,nt,nt,nt
O=C(CSc1n[nH]c(=O)n1C1CC1)Nc1ccc(F)c([N+](=O)[O-])c1,-2,-17,1,14*,-39,8,51*,6
Nc1nonc1-n1nnc(C(=O)N/N=C/c2ccc(OCc3ccccc3)cc2)c1COc1ccc(F)cc1,1,10,-1,1,13,-5,nt,nt
CCc1nc2oc3ccccc3c(=O)c2c(=O)n1-c1ccccc1,-4,2,0,14*,-4,21,-2,-3
O=S(=O)(Nc1ncccn1)c1ccc(NC(=S)Nc2ccc(Cl)cc2)cc1,-2,5,2,2,-7,12,nt,nt
CC1(OC(=O)CCc2ccccc2)C(=O)C=C2C=C(c3ccc(C#N)cc3)N(CCc3c[nH]c4ccccc34)C=C2C1=O (stereo unspecified),7,2,5,20*,-32,-39,5,6
CCOc1cc(/C=N/Nc2ccc(S(=O)(=O)Nc3ccccc3C(=O)O)cc2[N+](=O)[O-])cc(Cl)c1O,nt,nt,33,nt,nt,nt,nt,nt
O=C(N/N=C/c1cc([N+](=O)[O-])ccc1Cl)c1cc(-c2ccccc2)nc2ccccc12,0,-4,0,16*,-11,1,8,3
Cc1cnc(CN(C)C(=O)C2CCC(=O)N(CCc3ccc(Cl)cc3)C2)[nH]1 (stereo unspecified),nt,nt,-3,nt,nt,nt,nt,nt
C[C@H]1CN([C@@H](C)CO)C(=O)CCCn2cc(nn2)CO[C@@H]1CN(C)C(=O)Nc1ccc(N2CCN(C)CC2)cc1,nt,nt,1,nt,nt,nt,nt,nt
N#Cc1ccc(OCC(=O)N2CCN(c3ccc(C(F)(F)F)cn3)CC2)cc1,0,-8,-1,19*,-6,1,-1,-2
Cc1cccc(NC(=S)NCc2ccncc2)c1C,2,5,0,5,-4,-12,nt,nt
O=C(N/N=C/c1ccc(O)cc1)c1ccc(COc2cc(Cl)ccc2Cl)o1,7,3,0,14*,-42,-40,41*,2
O=C(NCC1(N2CCCCC2)CCCCC1)c1cccc(NS(=O)(=O)c2ccccc2)c1,1,-7,1,0,1,-5,nt,nt
C/C(=N/NS(=O)(=O)c1ccc(Cl)cc1)c1ccc2c(c1)OCO2,-3,-6,-3,15*,-7,17,3,-1
CC(C)OC(=O)N(C)C[C@@H]1OCc2ccccc2-c2c(n(C)c3ccccc23)C(=O)N([C@@H](C)CO)C[C@H]1C,nt,nt,2,nt,nt,nt,nt,nt
CCOc1cc(S(=O)(=O)N2CCCCCC2)ccc1F,1,-6,-4,20*,-15,-4,2,4
COCCCNc1nc(N)c([N+](=O)[O-])c(NCC2CCCO2)n1 (stereo unspecified),-3,-3,2,15*,4,17,1,2
NC(=O)c1ccc(NC(=O)COC(=O)c2c[nH]c3ccccc23)cc1,0,5,2,18*,-54,-2,17,-3
COc1ccc(OC)c(C2SCCN2S(=O)(=O)c2cccc(C(F)(F)F)c2)c1 (stereo unspecified),3,3,-3,17*,-39,-18,3,-4
CNS(=O)(=O)c1ccc2c3c(cccc13)C(=O)N2,-1,10,-1,-2,8,4,nt,nt
Oc1ccc(Cl)cc1N=Cc1sc2ccccc2c1Cl,5,3,1,3,-8,-24,nt,nt
Cc1ccc(Cl)cc1NC(=O)c1cc2ccccc2cc1O,8,12,-1,22*,2,-41,5,16
Cc1cc(C)c(-c2c(N)cc(Br)cc2Br)c(N)c1,8,3,0,1,-5,-43,nt,nt
SMILES,MOR-DOR ag-1,Arrestin-AP2 inh,DAGLB inhibitor,HTR5A ag ctr,HTR5A inv ctr,OPRM1-OPRD1 inv,MOR-DOR ag-2,HTR5A ag confirm
Cc1ccc(/C=N/NC(=O)CSc2nc3ccccc3c(=O)n2-c2ccccc2)s1,-1,32,1,-3,8,7,nt,nt
O=C(NCCc1c[nH]c2ccccc12)C(=O)NCC(c1ccco1)N1CCN(c2ccc(F)cc2)CC1 (stereo unspecified),0,8,5,47*,-166,1,6,56*
C=CCc1cccc2cc(C(=O)N3CCN(C(=O)c4ccccc4)CC3)c(=O)oc12,0,-1,1,16*,-48,2,0,-4
CC(=O)C1=C(O)C2(C)c3c(O)c(C)c(O)c(C(C)=O)c3OC2CC1=O (stereo unspecified),nt,nt,7,nt,nt,nt,nt,nt
O=C(NCCc1c[nH]c2ccccc12)C(=O)NCC1OCCCN1S(=O)(=O)c1cc(F)ccc1F (stereo unspecified),-3,-10,1,36*,-151,14,-1,-11
COc1ccc(-c2sc3ccc(N4CCOCC4)cc3c2C#CCO)cc1,4,-4,3,3,6,-26,nt,nt
COc1cccc(NC(=O)COc2ccc(S(=O)(=O)NC(C)C)cc2)c1,-1,0,-4,15*,-37,2,2,2
COc1ccc(S(=O)(=O)NC(C(=O)OCC(=O)Nc2ccc(N3CCOCC3)cc2)C(C)C)cc1 (stereo unspecified),0,2,0,16*,-39,-2,1,3
COc1ccc(C(=O)COC(=O)CCN2C(=O)C3C4CC(C(Br)C4Br)C3C2=O)cc1 (stereo unspecified),-1,6,0,13,24,9,nt,nt
COc1ccccc1N(CC(=O)N1CCN(Cc2ccccc2)CC1)S(=O)(=O)c1ccccc1,nt,nt,-4,nt,nt,nt,nt,nt
NC1=NC(=O)/C(=C/c2cn(Cc3ccccc3)c3ccccc23)S1,4,13,-8,16*,-19,-20,1,17*
Cc1ccc(SCCC(=O)OCC(=O)Nc2ccc(C(N)=O)cc2)cc1,-3,-4,0,2,-6,10,nt,nt
CCOC(=O)c1c(-c2cccs2)csc1NC(C)=O,-2,13,-9,7,-16,12,nt,nt
CCOC(=O)c1sc(NNC(=O)c2ccc(F)cc2)nc1C,3,12,0,16*,-3,-14,0,-2
O=C(O/N=C1/CCSc2ccccc21)c1ccccc1,1,-2,-9,23*,-64,-6,4,10
